The IC50 is the midpoint of a concentration-inhibition curve.

Consider 28 compounds from ChEMBL document CHEMBL1134459 (J Med Chem, 2001).

One assay concerns the target T1, E-selectin (Homo sapiens, UniProt P16581).
T1 sequence (P16581 whole entry): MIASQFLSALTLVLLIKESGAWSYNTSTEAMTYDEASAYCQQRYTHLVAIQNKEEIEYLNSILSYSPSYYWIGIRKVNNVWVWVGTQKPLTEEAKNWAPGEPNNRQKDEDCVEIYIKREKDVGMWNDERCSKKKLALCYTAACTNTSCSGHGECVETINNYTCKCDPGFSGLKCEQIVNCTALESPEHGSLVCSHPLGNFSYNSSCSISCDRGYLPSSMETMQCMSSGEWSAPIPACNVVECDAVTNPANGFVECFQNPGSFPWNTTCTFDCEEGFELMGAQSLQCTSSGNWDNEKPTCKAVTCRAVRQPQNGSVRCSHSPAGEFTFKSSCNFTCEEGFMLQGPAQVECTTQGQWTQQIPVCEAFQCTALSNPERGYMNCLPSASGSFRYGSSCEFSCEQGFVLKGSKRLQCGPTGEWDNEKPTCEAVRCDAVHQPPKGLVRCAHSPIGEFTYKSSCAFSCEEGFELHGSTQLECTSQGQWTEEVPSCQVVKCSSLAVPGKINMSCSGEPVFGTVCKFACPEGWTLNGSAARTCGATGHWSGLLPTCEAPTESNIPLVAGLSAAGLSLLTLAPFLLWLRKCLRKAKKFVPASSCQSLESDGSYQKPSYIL
In words: Inhibition of selectin E in human endothelial cells. Type of assay: cell-based, Endothelial cell. Put shortly:
(§1)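 Whole-cell ELISA on primary HUVECs plated at 5 × 10^4 cells/mL in EBM/2% FBS with growth supplements. Compound preincubated 24 h at 37 °C, then inducer added (TNFα at 5 ng/mL final, or IL-1β or PMA in its place) for 6 h at 37 °C. Mouse monoclonal anti-E-selectin, anti-ICAM-1 or anti-VCAM-1 was applied overnight at 4 °C, then HRP anti-mouse IgG. Detection with OPD, A490. Triplicate assays.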

In assay [1] the target is Intercellular adhesion molecule 1 (Homo sapiens, UniProt P05362). In words: Inhibition of intercellular adhesion molecule-1 (ICAM1) in human endothelial cells. The format is cell-based, Endothelial cell. The method, boiled down:
as §1

Sequence of Intercellular adhesion molecule 1 (P05362 whole entry): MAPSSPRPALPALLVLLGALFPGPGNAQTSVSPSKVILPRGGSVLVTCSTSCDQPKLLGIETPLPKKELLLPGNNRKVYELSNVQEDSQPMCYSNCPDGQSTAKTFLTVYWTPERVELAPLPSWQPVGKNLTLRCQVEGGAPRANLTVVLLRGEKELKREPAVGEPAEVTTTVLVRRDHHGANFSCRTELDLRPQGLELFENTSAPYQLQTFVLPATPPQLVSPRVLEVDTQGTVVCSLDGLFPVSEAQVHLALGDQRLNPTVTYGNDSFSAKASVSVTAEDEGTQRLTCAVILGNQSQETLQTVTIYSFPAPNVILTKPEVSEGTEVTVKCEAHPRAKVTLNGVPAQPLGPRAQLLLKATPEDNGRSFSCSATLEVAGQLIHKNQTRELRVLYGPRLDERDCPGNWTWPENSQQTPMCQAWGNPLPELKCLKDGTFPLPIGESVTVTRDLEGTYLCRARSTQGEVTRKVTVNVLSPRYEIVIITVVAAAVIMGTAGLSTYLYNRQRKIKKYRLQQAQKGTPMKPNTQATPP

On to `CNC(=O)c1cc2c(Oc3ccc(-c4nn[nH]n4)cc3)cncc2s1`, for which the concentration for half-maximal inhibition (IC50) (against E-selectin; in assay [1]) was over 1000 nM throughout.
Take `NC(=O)c1cc2c(Oc3ccc(N)cc3)cncc2s1`: the half-maximal inhibitory concentration (IC50) at E-selectin turned out to be 35 nM; in assay [1], 42 nM.
In the case of `CCOC(=O)c1ccc(Oc2cncc3sc(C(N)=O)cc23)cc1`, the half-inhibitory concentration (IC50) against E-selectin is 20 nM; in assay [1], 18 nM.
The corresponding values for `CNC(=O)c1cc2c(Oc3ccc(-n4cncn4)cc3)cncc2s1` are 180 nM and 160 nM.
On to `NC(=O)c1cc2c(Oc3ccc(Cl)cc3Br)cncc2s1`, for which the half-inhibitory concentration (IC50) against E-selectin worked out at 110 nM; in assay [1] it was 300 nM.
In the case of `NC(=O)c1cc2c(Oc3ccc(I)cc3)cncc2s1`, the IC50 against E-selectin is 6 nM; in assay [1], 4 nM.
The corresponding values for `CNC(=O)c1cc2c(Oc3ccc(/C=C/C(=O)NCC(O)CO)cc3)cncc2s1` (stereo unspecified) are 830 nM and 580 nM.
As to `Cc1cc(Cl)ccc1Oc1cncc2sc(C(N)=O)cc12`, the IC50 at E-selectin was determined as 370 nM; in assay [1], 580 nM.
The matching figures for `NC(=O)c1cc2c(Oc3ccc(C(=O)N(C(=O)NC4CCCCC4)C4CCCCC4)cc3)cncc2s1`: 115 nM and 116 nM.
Take `CNC(=O)c1cc2c(Oc3ccc(-c4noc(C(F)(F)F)n4)cc3)cncc2s1`: the IC50 against E-selectin was 28 nM; in assay [1], 22 nM.
Turning to `CNC(=O)c1cc2c(Oc3ccc(N4CCOCC4)cc3)cncc2s1`, the IC50 is 35 nM at E-selectin and 79 nM in assay [1].
Turning to `CNC(=O)c1cc2c(Oc3ccc(-c4cncn4C)cc3)cncc2s1`, the concentration for half-maximal inhibition (IC50) against E-selectin came out at 150 nM; in assay [1], 360 nM.
In the case of `CNC(=O)c1cc2c(Oc3ccc(C(=O)NCCN4CCOCC4)cc3)cncc2s1`, the half-inhibitory concentration (IC50) was 770 nM against E-selectin and 730 nM in assay [1].
`NC(=O)c1cc2c(Oc3ccc(C(=O)NCCN4CCOCC4)cc3)cncc2s1`: the IC50 (against E-selectin; in assay [1]) was over 1000 nM throughout.
`NC(=O)c1cc2c(Oc3cccc(C(F)(F)F)c3)cncc2s1`: the 50% inhibitory concentration (IC50) against E-selectin turned out to be 870 nM; in assay [1], 760 nM.
The corresponding values for `CNC(=O)c1cc2c(Oc3ccc(/C=C/C(=O)NCCN(CCO)CCO)cc3)cncc2s1` are 680 nM and 600 nM.
The matching figures for `CNC(=O)c1cc2c(Oc3ccc(/C=C/C(=O)NCCc4c[nH]cn4)cc3)cncc2s1`: 600 nM and 670 nM.
As for `NC(=O)c1cc2c(Oc3ccc(/C=C/C(=O)NCCN(CCO)CCO)cc3)cncc2s1`, the figures for the IC50 (on E-selectin; in assay [1]) were 650 nM and 820 nM, respectively.
Consider `NC(=O)c1cc2c(Oc3ccc(COC4CCCCO4)cc3)cncc2s1` (stereo unspecified), for which the half-maximal inhibitory concentration (IC50) at E-selectin is 2 nM; in assay [1] it was 1.4 nM.
Regarding `CNC(=O)c1cc2c(Oc3ccc(/C=C/C(=O)NCCN4CCOCC4)cc3)cncc2s1`, the half-inhibitory concentration (IC50) came out at 43 nM against E-selectin and 53 nM in assay [1].
As for `NC(=O)c1cc2c(Oc3ccc(Cl)c(F)c3)cncc2s1`, the IC50 was 8 nM against E-selectin and 10 nM in assay [1].
The corresponding values for `NC(=O)c1cc2c(Oc3ccc(C(=O)N4CCOCC4)cc3)cncc2s1` are 870 nM and 830 nM.
The matching figures for `CCOC(=O)c1cccc(Oc2cncc3sc(C(N)=O)cc23)c1`: 630 nM and 680 nM.
As to `CNC(=O)c1cc2c(Oc3ccc(-c4cccs4)cc3)cncc2s1`, the concentration for half-maximal inhibition (IC50) stood at 5 nM against E-selectin and 6 nM in assay [1].
On to `NC(=O)c1cc2c(Oc3cccc(Br)c3)cncc2s1`, for which the 50% inhibitory concentration (IC50) against E-selectin worked out at 80 nM; in assay [1] it was 110 nM.
In the case of `COCCOCc1ccc(Oc2cncc3sc(C(N)=O)cc23)cc1`, the values for the IC50 (on E-selectin; in assay [1]) were 5 nM and 6 nM, respectively.
The corresponding values for `NC(=O)c1cc2c(Oc3ccc(/C=C/C(=O)NCC(O)CO)cc3)cncc2s1` (stereo unspecified) are over 715 nM and 790 nM.
`CNC(=O)c1cc2c(Oc3ccc(-c4ccccc4)cc3)cncc2s1`: the figures for the IC50 (against E-selectin; in assay [1]) were 9 nM and 25 nM, respectively.
